Only a selection was taken, and hits are over-represented in it overall.
ABCB6 inh 2 – human ABCB6 transporter inhibition. Q9NP58. K562-ABCB6 porphyrin accumulation, flow cytometry, 1 h; stronger effect = lower value. fluorescence ratio to DMSO, % at 10 µM. actives 0.19% (n = 360,000). AID 602162;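 active = fluorescence ratio to DMSO below 75%, the collection mean minus 3 SD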;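 also: signal is porphyrin accumulated inside mitochondria; 100% equals median channel fluorescence of DMSO control wells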
ABCG2 block – blocks JC-1 efflux by human ABCG2 transporter | IgMXP3 cells, flow cytometry | inhibition, % at 6.6 µM | actives 0.1% (n = 190,000);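 active = inhibition above 80%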;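 also: 0% = DMSO and 100% = nicardipine control wells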
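Times: 10 min at 25 °C | Test system: Two drug-resistant human cell lines, ABCG2 and ABCB1 | Quantity: 3 million cells/mL final, two lines in 1:1 ratio | Signal: Flow cytometry, 530 nm JC-1 signal | Dosing: Compound at 6.6 µM | Controls: Nicardipine and DMSO wells | Reagent: JC-1 as fluorescent efflux pump substrate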
FLuc inh counter – inhibits firefly luciferase, flagging false hits in luciferase inhibition screens. actives 1.5% (n = 200,000). P08659. ATPLite firefly luciferase biochemical luminescence, 10 min. inhibition, % at 10 µM;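 active = inhibition above about 50% when tested at 10 µM, limit read from the data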
Diaphorase act – counter-screen for diaphorase-based assays: diaphorase activators and chemical reducers; Diaphorase/resazurin coupled assay, resorufin fluorescence, 16 min; stronger effect = higher value; 1 = vehicle wells, 0 = NADH-free wells; activation factor at 20 µM; actives 0.005% (n = 190,000); AID 1229;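 active = diaphorase activity raised at least twofold by the compound at 20 µM; inactive = activation factor below 2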
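System – purified diaphorase enzyme from Clostridium kluyveri · Input – enzyme 0.07 U/mL final · Also added – final NADH 0.114 mM, resazurin 0.1 mM · Measured by – fluorescence of resorufin, 544 nm excitation, 590 nm emission · Timing – 16 min enzyme reaction, ambient temperature · Measure – resorufin increase flagging diaphorase activators or reducers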
FLuc act counter – firefly luciferase counter-screen for stimulation assays; AID 1027; ATPlite luciferase biochemical, luminescence, 10 min; 0 = ATP-free wells, 1 = DMSO control; 200,000 tested, under 10 active; activation factor at 10 µM;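 active = luciferase activation factor, scaled between plate controls, of at least 2 with compound at 10 µM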
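assay system = Luciferase/luciferin detection reagent, cell-free biochemical luciferase assay | also added = ATP substrate | times = 10 min post-reagent at room temperature | measured by = luminescence from luciferase reaction | measure = luciferase activation, seen as luminescence increase over controls | benchmarks = low control with PBS replacing ATP, high control enzyme plus ATP without compound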
ABCB1 block – blocks JC-1 efflux by human ABCB1 transporter; CCRF-Adr cells, flow cytometry; inhibition, % at 6.6 µM; P08183; actives 0.067% (n = 190,000); in the data active = inhibition above about 40%;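 also: 0% = vehicle and 100% = reference inhibitor; higher value means more JC-1 retained so stronger ABCB1 efflux block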
The depositor's hits bear a star; · = no result given.

SMILES	ABCB6 inh 2	ABCG2 block	FLuc inh counter	Diaphorase act	FLuc act counter	ABCB1 block
Cc1cc(C(=O)CN2C(=O)C3CC=CCC3C2=O)c(C)n1-c1ccccc1 (centres undefined)	97	-1	74*	1	0.3	-2
O=C(c1cccc(N2C(=O)C3C4C=CC(C4)C3C2=O)c1)N1CCN(c2ccccc2Cl)CC1 (centres undefined)	91	·	·	·	·	·
O=C(NN=C1CCCCC1)c1ccccc1-n1cccc1	97	·	·	·	·	·
CCOC(=O)c1cc(C(=O)Nc2cccc(C)c2)nn1C	108	2	60*	0.9	0.4	0
COC(=O)Cc1ccc(NC(=S)N2CCCC(CO)C2)cc1 (centres undefined)	96	-6	93*	0.9	0.1	-1
N/C(=N\OC(=O)c1ccc(Cl)c(Cl)c1)c1cccnc1	97	5	46	0.9	0.5	0
O=C1C=C(C#Cc2ccc(Oc3ccccc3)cc2)C[C@@H](c2ccc(F)cc2)C1	100	·	·	·	·	·
O=C1S/C(=C\c2ccc(N3CCOCC3)o2)C(=O)N1Cc1c(F)cccc1Cl	283	132*	-3	0.7	1	8
CC(C)(C)Cc1c(-c2ccco2)nc2ccc(Cl)cn12	108	·	·	·	·	·
COc1cccc2cc(-c3nnc(-c4ccccc4)o3)c(=O)oc12	98	12	91*	·	0.1	2
COc1ccc(-c2coc3cc(O)ccc3c2=O)cc1O	103	7	54*	0.8	0.5	0
C=CCNC(=S)N/N=C/c1ccc(C)cc1C	97	-2	63*	0.9	0.4	-1
CCc1nnc(NC(=O)c2ccc(OC)cc2)s1	95	12	83*	0.9	0.2	2
COCCCN(C(C)=O)c1nc(-c2ccc(OC)cc2)cs1	72*	2	-2	0.8	1	0
COc1cccc(/C=N/c2oc(-c3ccccc3)cc2C#N)c1O	97	1	10	0.8	0.9	0
Cc1ccc(C(=O)Nc2nc3c(s2)CCCC3)o1	97	2	82*	0.8	0.2	1
CCN(CC(=O)Nc1c(F)cccc1F)C(=O)CSc1nc(C)cc(C)n1	92	·	·	·	·	·
C/C(=N\NC(=O)c1cc(Br)ccc1O)c1cccs1	97	-1	65*	1	0.4	-1
CS(=O)(=O)c1ccc(Cl)c(NC(=O)c2cccc(-n3cnnn3)c2)c1	95	·	·	·	·	·
Cc1cccc(/C(N)=N/OC(=O)c2ccc(F)cc2)c1	98	10	97*	0.9	0	0
Nc1[nH]c(N=NC(=O)c2ccccc2O)c2ccccc12	99	1	85*	0.8	0.1	0
Cc1cccc(-n2ncc3c2CCCC3NC(=O)c2ccncc2)c1C (centres undefined)	95	·	·	·	·	·
Cc1cc(NC(=O)c2c(F)cccc2Cl)n(-c2nc3ccccc3[nH]2)n1	102	42	-2	0.9	1	2
Cc1ccc(/C=N/Nc2nc3ccccc3[nH]2)s1	100	5	72*	1.1	0.3	0
CSc1ccccc1NC(=O)CSc1nnc(Cc2ccccc2)o1	97	·	·	·	·	·
SMILES	ABCB6 inh 2	ABCG2 block	FLuc inh counter	Diaphorase act	FLuc act counter	ABCB1 block
O=C(CCNC(=O)c1ccccc1)NNC(=O)c1ccc(F)cc1	100	·	·	·	·	·
CN1CCN(c2ccc(NC(=O)CSc3nnnn3-c3ccccc3Cl)cc2)CC1	99	·	·	·	·	·
CN(C)c1ccc(C(=O)/C=C/c2ccco2)cc1	105	-1	91*	0.7	0.1	0
O=C1NC(c2ccccc2)=N/C1=C/c1ccco1	96	2	73*	0.6	0.3	0
O=C(c1ccc(S(=O)(=O)Nc2cccc(C(F)(F)F)c2)cc1)N1CCOCC1	97	·	·	·	·	·
CCOC(=O)Cc1csc(NC(=S)NC(=O)c2ccc(Cl)cc2)n1	97	5	59*	0.7	0.4	0
CCCNC(=O)c1ccc(-c2nc3ccccc3s2)s1	106	-11	90*	1	0.1	-1
O=C1/C(=C\c2cccnc2)CCc2ccccc21	103	52	63*	0.8	0.4	2
Cc1cc(NC(=O)c2ccccc2)sc1C	92	5	64*	1	0.4	0
